Rows were chosen to be rich in hits. Some 3.6% of all compounds tested hit in one or more screens of this group.
PolyA inh: inhibitors of polyadenylation in S. cerevisiae. AID 1875. 300,000 compounds, 0.02% hits. activity score, % at 12 µM. S. cerevisiae SKY197-pL101 polyadenylation reporter, beta-gal luminescence; efflux-impaired pdr1/pdr3 knockout yeast; score 100 = 6 SD above DMSO;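 active = lowest replicate activity score at least 50, where 100 means six control SD above control mean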;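 also: yeast exposed to compound for 9 h at 30 °C; higher score means more reporter readthrough which indicates perturbed polyadenylation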
AHR activator: activates the human aryl hydrocarbon receptor | activation, % at 5 µM | AID 2796 | AHR-responsive luciferase reporter cells, luminescence | P35869 | 320,000 compounds, 2.5% hits; in the data active = activation above about 47%
HSF1 inhib: HSF1 inhibition; activity change, negative = inhibition, % at 7.5 µM (by protocol); 300,000 compounds, 0.77% hits; NIH3T3-HGL HSE-luciferase, MG132-induced, luminescence 8 h; active compounds read low;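 active = more than half of replicate wells show activity change below -50%, luminescence cut by over half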;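 also: luciferase reports HSF-1 transcriptional activity via heat shock element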
STAT3 act: activators of IL-6 induced STAT3 signaling; U3A cells, IL-6 STAT3-luciferase reporter, luminescence; 100% = signal with IL-6 EC80 alone; activation (% of control), % at 5.6 µM; 190,000 compounds, 0.91% hits;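 active = activation above the screen-wide mean of compound activation plus 3 SD, cut at about 130% in these data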
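Material: human STAT1-deficient U3A cells with stable STAT3-luciferase reporter / Probe or stimulus: IL-6 stimulus at 33 ng/mL final / Schedule: 1 h compound pre-exposure, 6 h IL-6 stimulation, 37 °C / Technique: luminescence / Read-out basis: percent of IL-6-only median luminescence / Control set: IL-6-only high control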
Hsp70 act: Hsp70 transcriptional activation, primary screen. HeLa Hsp70 promoter luciferase reporter, luminescence; scaled: vehicle 0, proteasome-inhibitor control 100%. activation, % at 10 µM. 200,000 compounds, 0.04% hits;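 active = activation above the mean across all tested compounds plus 3 SD, cutoff set per campaign, cut at about 5.5% in these data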
PERK inh: blocks human PERK kinase; Q9NZJ5; CHO PERK-DD fusion, SEAP luminescence translation reporter; inhibition, % at 5.6 µM; 220,000 compounds, 0.17% hits; AID 1416;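 active = inhibition above the mean inhibition of all tested compounds plus 3 SD, set separately per screening campaign, cut at about 2.9% in these data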;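 also: PERK kinase domain activated by AP20187 dimerizer at 100 nM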
Hits are given with their value; - = inactive; . = not tested or not shown.

SMILES | PolyA inh | AHR activator | HSF1 inhib | STAT3 act | Hsp70 act | PERK inh
CN(Cc1ccc(OC(F)F)cc1)C(=O)c1ccc2c(=O)n3c(nc2c1)CCC3 | - | - | - | . | . | .
CCCN(CC(=O)Nc1ccccc1C)C(=O)C1CCN(S(=O)(=O)c2cccc(C(F)(F)F)c2)CC1 | - | - | - | . | . | .
CCn1cc2c(c1-c1cccc(C)c1)c(=O)n(C)c(=O)n2C | - | - | - | - | - | -
CC(=O)OCCNc1nc(-c2ccccc2)nc2ccccc12 | - | 58 | - | - | - | -
Cc1ccc(S(=O)(=O)N2CCN(C(=O)c3cccc(F)c3)CC2)cc1 | - | - | -53.5 | - | - | -
Cc1ccc(S(=O)(=O)Nc2n[nH]nc2C(=O)NC2CCCCC2)cc1 | - | - | . | - | - | -
Cc1cc(C)c2cc(C(=O)Nc3ccc(C)c(F)c3)[nH]c2c1 | - | . | - | . | . | .
CCS(=O)(=O)N1CCN(C(=O)c2ccccc2)CC1 | - | - | -85.7 | - | - | -
C/C(=N\N=C(N)N)c1ccc(C)c(C)c1 | - | 59.4 | - | . | . | -
N#Cc1c(NC(=O)/C=C/c2ccco2)sc2c1CCCC2 | - | - | - | 154.2 | - | -
COc1ccc(CC(=O)NNc2ncnc3c2cnn3-c2ccccc2)cc1 | - | 51.1 | - | - | - | -
Cc1ccc2nc(SCC3CCCCO3)[nH]c2c1 (configuration not stated) | - | 51 | - | . | . | -
O=C(Nc1cccc2ncccc12)c1ccc(Cl)cc1 | - | 65.4 | - | . | . | .
Cc1cccc(/C=N/Nc2nncc3ccccc23)c1 | - | - | - | - | - | -
CC(=O)Nc1ccc(-c2cc(N)n(-c3ccccc3)n2)cc1 | - | 72.3 | - | . | . | -
Cc1cc(OCC(=O)N2CCN(c3ccccn3)CC2)c(C)cc1Br | - | 54.4 | - | . | . | .
O=[N+]([O-])c1ccc(O)c(/C=N\N=C2c3ccccc3-c3ccccc32)c1 | - | 47.5 | - | - | - | -
CSc1ccc(CN(C)C(=O)c2cc(=O)[nH]c3ccccc23)cc1 | - | - | - | . | . | .
c1ccc(CNc2nc(NCc3ccccc3)c3ccccc3n2)cc1 | - | - | -59.8 | . | . | -
O=C1c2ccccc2C(=O)c2c1oc(C(F)(F)F)c2C(=O)c1ccccc1 | - | - | -78 | - | - | -
CCCC(=O)Nc1nc2c(s1)COc1ccccc1-2 | - | - | - | . | . | .
Cc1ccccc1-n1c(SC/C(O)=C(\C#N)c2nc3ccccc3[nH]2)nnc1-c1ccncc1 | - | - | - | 133 | - | -
COc1cccc(NC(=O)Cn2c(=O)n(C)c(=O)c3sc4c(c32)COC(C)(C)C4)c1 | - | - | - | . | . | .
O=C(NCC1CCCCC1)c1cccc(Br)c1 | - | - | - | . | . | .
CC(C)c1nnc(NC(=O)c2nc(S(=O)(=O)Cc3ccc(F)cc3)ncc2Cl)s1 | - | - | -84.1 | . | . | .
SMILES | PolyA inh | AHR activator | HSF1 inhib | STAT3 act | Hsp70 act | PERK inh
Cc1cc(C(C)(C)C)cc(C)c1COC(=O)c1cccnc1 | - | - | - | . | . | .
O=C(NCCCN1CCOCC1)c1cc(-c2ccc(Br)cc2)nc2ccccc12 | - | 75 | - | . | . | .
CNC(=O)c1c(Cl)cnn1-c1ccc(C)cc1 | - | - | - | - | - | -
Cc1ccc(-n2[nH]c(=O)c3cccnc32)cc1 | - | 64 | - | - | - | -
Cn1c(CNc2ccccc2)nc2ccccc21 | - | 64.8 | - | - | - | -
CCOC(=O)CSc1ccc(C(=O)Nc2ccc(OC)cc2)cn1 | - | 57 | - | - | - | -
CC1(C)Cc2c(sc3nc(C4CCCCC4)n(N)c(=O)c23)CO1 | - | - | - | . | . | -
C=CCN(CC=C)C(=S)NC(=O)c1ccc(OC)cc1 | - | 51 | - | - | - | -
COc1cc(C#Cc2c(-c3cncn3C)n(C)c3ccc(-c4ccc(OC)c(OC)c4)cc23)cc(OC)c1 | . | 68 | . | . | . | .
COc1cc(F)cc(-c2ccc3c(c2)c(C#Cc2ccsc2)c(-c2cc(OC)cc(OC)c2)n3C)c1 | . | - | . | . | . | .
COC(=O)C1=C(C)N(CCCC(=O)O)C(=O)NC1c1ccc(C#N)cc1 (configuration not stated) | - | - | -66.4 | . | . | .
Cc1noc(NS(=O)(=O)c2ccc(NC(=O)c3ccc(N4C(=O)c5ccccc5C4=O)cc3)cc2)c1C | - | - | - | - | - | -
COc1ccc(N2CCN(S(=O)(=O)c3cc4c(cc3C)N(C(C)=O)CCO4)CC2)cc1 | - | - | -58 | . | . | .
CCOCC(=O)Nc1c(C(=O)Nc2ccccc2OC)oc2ccccc12 | - | 73.0 | - | - | - | -
CCCCNC(=O)c1ccc(NC(=O)CC2SC(N3CCCC3)=NC2=O)cc1 (configuration not stated) | . | - | . | . | . | .
COc1ccccc1-c1nnc(SCC(=O)Nc2cccnc2Cl)n1C | . | - | . | . | . | .
CC(C)n1nnnc1SCC(=O)NC1CCCC1 | - | - | - | . | . | .
COc1ccc(Br)cc1C(=O)Nc1ccc(N2CCN(S(C)(=O)=O)CC2)cc1 | - | - | - | - | - | -
COc1ccc(-c2cc(C#N)nc(N3CCN(C)CC3)n2)cc1 | - | 73.5 | - | - | - | -
COc1ccc(-c2sc3ccc(OC)cc3c2C#CCCO)cc1 | - | 61 | - | . | . | .
CCN(CC)CC(=O)Nc1ccc(-c2nc3cc(NC(=O)CN(CC)CC)ccc3o2)cc1 | - | - | - | - | - | -
Clc1ccc(N/N=C/c2ccncc2)cc1Cl | - | - | - | - | - | -
O=C(CNC(=O)c1ccc(F)cc1)N/N=C/c1cn[nH]c1-c1ccccc1 | - | - | - | - | - | -
Cc1cc(C)cc(N(CCC#N)C(=O)COC(=O)C2CCN(S(=O)(=O)c3ccc(C)c(C)c3)CC2)c1 | - | - | - | . | . | .
O=C1NC(c2ccccn2)Nc2sc3c(c21)CCC3 (configuration not stated) | - | - | - | - | - | -
SMILES | PolyA inh | AHR activator | HSF1 inhib | STAT3 act | Hsp70 act | PERK inh
N#C/C(=C\c1cn[nH]c1-c1ccc(Cl)cc1)C(=O)NC1CC1 | - | 84.8 | - | - | - | -
COc1cc2c(cc1OC)C(c1ccccc1)NC(C)(C)C2 (configuration not stated) | - | - | - | . | . | .
NC(N)=N/N=C/c1cc([N+](=O)[O-])ccc1O | - | - | - | - | - | -
Cc1ccc(CCNC(=O)CSCc2ccc(F)cc2)cc1 | - | - | - | . | . | .
CC(=O)N1c2ccc3ccccc3c2C2C=CCC2C1c1ccc(Br)cc1 (configuration not stated) | . | 85.0 | . | - | - | -
Cc1cccnc1NC(=O)CCNC(=O)c1ccccc1Cl | - | - | - | . | . | .
CCOc1ccc(-c2nnc3ccc(SC(C)C)nn23)cc1 | - | 51 | - | . | - | -
COC(=O)c1ccccc1NC(=O)c1ccnn1C | - | - | - | - | - | -
O=C1C(=C2SCCCS2)CC/C1=C\c1ccc(F)cc1 | - | - | -75 | - | - | -

Bioassay records: PubChem, several laboratories
